Series [1] has as its system L1210. The experiment in a line: Compound was evaluated for drug concentration for 50% inhibition of actively growing L1210 cells in culture for the inhibition of incorporation of [3H]uridine in the RNA(isomeric ratio A/B = 76:12). Format: functional. Conditions: Mus musculus, read-out: ED50 (the source's name). An outline of the steps: (§1)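 Actively growing L1210 cells in culture. Drug was dissolved in Me2SO and diluted to 1% Me2SO final. The read-out is [3H]thymidine incorporation into DNA or [3H]uridine incorporation into RNA. ED50 is the drug concentration giving 50% inhibition of incorporation.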

The subject of series [2] is L1210. The experiment in a line: Compound was evaluated for drug concentration for 50% inhibition of actively growing L1210 cells in culture for the inhibition of incorporation of [3H]thymidine in the DNA(isomeric ratio A/B = 76:12). Format: functional. Conditions: Mus musculus, read-out: ED50 (the source's name). In short, it runs like this: as §1
Series [3] can be described thus: Stabilization of helical DNA toward thermal denaturation (delta Tm) was determined (isomeric ratio A/B = 4:91). Format: ADME.
Series [4] is described as follows: Stabilization of helical DNA toward thermal denaturation (delta Tm) was determined (isomeric ratio A/B = 76:12). The series is classed as ADME.
In series [5] the test system is L1210. The experiment in a line: Compound was evaluated for drug concentration for 50% inhibition of actively growing L1210 cells in culture for the inhibition of incorporation of [3H]uridine in the RNAisomeric ratio A/B = 4:91). Format: functional. The conditions noted are these: Mus musculus, read-out: ED50 (the source's name). In short, it runs like this:
as §1

Series [6] concerns L1210. The series is described as follows: Compound was evaluated for drug concentration for 50% inhibition of actively growing L1210 cells in culture for the inhibition of incorporation of [3H]thymidine in the DNA(isomeric ratio A/B = 4:91). The series is classed as functional. The conditions noted are these: Mus musculus, read-out: ED50 (the source's name). In short, it runs like this:
as §1

Series [7] deals with Mus musculus. The experiment in a line: Compound was evaluated for antitumor efficacy at optimum dose in mice against P388 leukemic cells at 8 mg/Kg on q4d 5,9,13 days (intraperitoneal). Format: functional. In short, it runs like this: (§2)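 Mouse survival screens were run by NCI protocols, with intraperitoneal dosing on the schedule given. Efficacy is % T/C, the average survival time of treated mice divided by that of control mice, at the optimal dose.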

Series [8] deals with Mus musculus. The experiment in a line: Compound was evaluated for antitumor efficacy at optimum dose in mice against P388 leukemic cells at 7.5 mg/Kg day 1 (intraperitoneal). The series is classed as functional. In short, it runs like this: as §2
In series [9] the test system is L1210. The series is described as follows: Compound was evaluated for drug concentration for 50% inhibition of actively growing L1210 cells in culture for the inhibition of incorporation of [3H]thymidine in the DNA. The series is classed as functional. The conditions noted are these: Mus musculus, read-out: ED50 (the source's name). In short, it runs like this:
(§3)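 Actively growing L1210 leukemia cells in culture; incorporation of [3H]thymidine into DNA or [3H]uridine into RNA measured. ED50 is the drug concentration giving 50% inhibition of incorporation. Drugs dissolved in Me2SO first, then diluted to 1% Me2SO final.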

The test system of series [10] is Mus musculus. The series is described as follows: Compound was evaluated for antitumor efficacy at optimum dose in mice aagainst B16 melanoma cells at 7.5 mg/Kgon day 1 (intraperitoneal). Format: functional. An outline of the steps: as §2
In series [11] the test system is L1210. The experiment in a line: Compound was evaluated for drug concentration for 50% inhibition of actively growing L1210 cells in culture for the inhibition of incorporation of [3H]uridine in the RNA. Format: functional. The conditions noted are these: Mus musculus, read-out: ED50 (the source's name). An outline of the steps: as §3
Series [12] concerns Mus musculus. The series is described as follows: Compound was evaluated for antitumor efficacy at optimum dose in mice against B16 melanoma cells at 10 mg/Kg on q4d 1,5,9 days (intravenous).
A short description of series [13]: Stabilization of helical DNA toward thermal denaturation (delta Tm) was determined. The series is classed as ADME. An outline of the steps:
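Calf thymus DNA thermal denaturation. Drug at 5.2 × 10^-6 M and DNA (P) at 5.2 × 10^-5 M in 0.01 M phosphate buffer, pH 7, with 10^-5 M EDTA and 5% Me2SO. ΔTm = Tm of DNA-drug complex minus Tm of DNA alone. Values ≤1 are taken as insignificant binding.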

The test system of series [14] is Mus musculus. The experiment in a line: Compound was evaluated for antitumor efficacy at optimum dose in mice against B16 melanoma cells at q4d 5,9,13 days (intraperitoneal); Inactive. The series is classed as functional, organism-based.
The test system of series [15] is Mus musculus. The experiment in a line: Compound was evaluated for antitumor efficacy at optimum dose in mice against B16 melanoma cells at 0.0063 mg/Kg dose on day 1 (intraperitoneal). Format: functional.
The nature of series [16]: Stabilization of helical DNA toward thermal denaturation (delta Tm) was determined (isomeric ratio A/B/C = 7:0:92). The series is classed as ADME.
Series [17] in a line: Partition coefficient was determined in octanol-phosphate at pH 6.0. The series is classed as physicochemical. Conditions: octanol/phosphate buffer. In short, it runs like this: (§4)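 Octanol/buffer partitioning used phosphate buffer at pH 7.4, 6.5 or 6.0 and citrate buffer at pH 4.0. Phases were separated by centrifugation at 2000 rpm for 5 min. Concentration in one phase was read by UV absorbance at 235.5 nm in 1-cm cells, and the other phase was obtained by difference. Determinations were in duplicate at 2 or 3 octanol-buffer ratios (1:10 to 1:50). Log P = log(organic/aqueous concentration).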

Series [18] deals with L1210. The series is described as follows: Compound was evaluated for drug concentration for 50% inhibition of actively growing L1210 cells in culture for the inhibition of incorporation of [3H]uridine in the RNA(isomeric ratio A/B/C = 2:91:7). Format: functional. The conditions noted are these: Mus musculus, read-out: ED50 (the source's name). An outline of the steps: as §1

Series [19] deals with L1210. The series is described as follows: Compound was evaluated for drug concentration for 50% inhibition of actively growing L1210 cells in culture for the inhibition of incorporation of [3H]thymidine in the DNA(isomeric ratio A/B/C = 2:91:7). The series is classed as functional. Conditions: Mus musculus, read-out: ED50 (the source's name). In short, it runs like this:
as §1

The subject of another series is Nucleic Acid. The series is described as follows: Stabilization of helical DNA toward thermal denaturation (delta Tm) was determined (isomeric ratio A/B/C = 2:91:7). The series is classed as nucleic-acid assay. In short, it runs like this: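 Thermal denaturation of calf thymus DNA (5.2 × 10^-5 M P) with drug at 5.2 × 10^-6 M. Buffer was 0.01 M phosphate pH 7 with 10^-5 M EDTA and 5% Me2SO. ΔTm = Tm of the DNA-drug complex minus Tm of DNA alone. Values ≤1 are taken as insignificant binding.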

For series [20], the system named is Mus musculus. The experiment in a line: Compound was evaluated for antitumor efficacy at optimum dose in mice against P388 leukemic cells at 2 mg/kg q4d 5,9,13 days (intraperitoneal). Format: functional. An outline of the steps:
as §2

The test system of series [21] is Mus musculus. The experiment in a line: Compound was evaluated for antitumor efficacy at optimum dose in mice aagainst B16 melanoma cells at 0.0625 mg/Kg day 1 (intraperitoneal). The conditions noted are these: in the assay text read “0.625 mg/Kg” for “0.0625 mg/Kg”. The series is classed as functional. In short, it runs like this:
as §2

In series [22] the test system is L1210. The series is described as follows: Compound was evaluated for drug concentration for 50% inhibition of actively growing L1210 cells in culture for the inhibition of incorporation of [3H]uridine in the RNA(isomeric ratio A/B/C = 28:69:0). The series is classed as functional. The conditions noted are these: Mus musculus, read-out: ED50 (the source's name). An outline of the steps:
as §1

In series [23] the test system is L1210. The series is described as follows: Compound was evaluated for drug concentration for 50% inhibition of actively growing L1210 cells in culture for the inhibition of incorporation of [3H]thymidine in the DNA(isomeric ratio A/B/C = 7:0:92). The conditions noted are these: Mus musculus, read-out: ED50 (the source's name). Format: functional. An outline of the steps:
as §1

Series [24] concerns Mus musculus. The experiment in a line: Compound was evaluated for antitumor efficacy at optimum dose in mice against P388 leukemic cells at 1.25 mg/Kg day 1 (intraperitoneal). Format: functional. An outline of the steps: as §2
Series [25] can be described thus: Partition coefficient was determined in octanol-phosphate at pH 6.5. Format: physicochemical. Conditions: octanol/phosphate buffer. An outline of the steps: as §4
In series [26] the test system is L1210. The experiment in a line: Compound was evaluated for drug concentration for 50% inhibition of actively growing L1210 cells in culture for the inhibition of incorporation of [3H]uridine in the RNA(isomeric ratio A/B/C = 7:0:92). Format: functional. Conditions: Mus musculus, read-out: ED50 (the source's name). In short, it runs like this:
as §1

Series [27] in a line: Partition coefficient was determined in octanol-citrate at pH 4.0. The conditions noted are these: octanol/citrate buffer.
A short description of series [28]: Stabilization of helical DNA toward thermal denaturation (delta Tm) was determined (isomeric ratio A/B/C = 28:69:0). Format: ADME.
Series [29] is described as follows: Partition coefficient was determined in octanol-phosphate at pH 7.4. The series is classed as physicochemical. Conditions: octanol/phosphate buffer. In short, it runs like this: as §4
For series [30], the system named is Mus musculus. The series is described as follows: Compound was evaluated for antitumor efficacy at optimum dose in mice against B16 melanoma cells at 2.5 mg/kg on q4d 1,5,9 days (intravenous).
The subject of series [31] is L1210. The series is described as follows: Compound was evaluated for drug concentration for 50% inhibition of actively growing L1210 cells in culture for the inhibition of incorporation of [3H]thymidine in the DNA(isomeric ratio A/B/C = 28:69:0). The conditions noted are these: Mus musculus, read-out: ED50 (the source's name). Format: functional. An outline of the steps:
as §1

Calls of active or inactive are those of the source. No cut-off for these calls is given here.

Take `COc1cccc2c1C(=O)c1c(O)c3c(c(O)c1C2=O)C[C@@](O)(C(C)=O)C[C@@H]3OC1CC2C(OC3COCC(C#N)N32)C(C)O1` (some centres undefined): the EC50 with L1210 [1] amounted to 220 nM; in the series with L1210 [2], 420 nM; in the series with L1210 [5] it was 840 nM; with L1210 [6], 1950 nM. The “Delta Tm” value in series [3] was determined as 8.3; in series [4], 5.

Consider `COc1cccc2c1C(=O)c1c(O)c3c(c(O)c1C2=O)C[C@@](O)(C(=O)CO)C[C@@H]3O[C@H]1C[C@H](N)[C@H](O)[C@H](C)O1` [DOXORUBICIN], for which the T/C with Mus musculus [7] is reported as 160%; in the series with Mus musculus [8] it was 252%; in the series with Mus musculus [10], 192%; in the series with Mus musculus [12], 206%. The EC50 with L1210 [9] is 1600 nM; in the series on L1210 [11] it was 580 nM. In series [13], the “Delta Tm” value is 12.8.

Regarding `COc1cccc2c1C(=O)c1c(O)c3c(c(O)c1C2=O)C[C@@](O)(C(=O)CO)C[C@@H]3OC1CC(N2CCOCC2C#N)C(O)C(C)O1` (some centres undefined), the T/C entry in the series on Mus musculus [14] was “inactive”. Also, the T/C result with Mus musculus [15] is “>=138%”. Further, the EC50 in the series on L1210 [9] is 3 nM; in the series on L1210 [11] it was 0.53 nM. The “Delta Tm” value in series [13] worked out at 8.7.

For `COc1cccc2c1C(=O)c1c(O)c3c(c(O)c1C2=O)C[C@@](O)(C(=O)CO)C[C@@H]3OC1CC2C(OC3COCC(C#N)N32)C(C)O1` (some centres undefined), the figures for the “Delta Tm” value in [16] and in series [28] were 2.6 and 12.8, respectively. Besides, the logD in series [17] is 2.4; in [25], 2.29; in series [27] it was 2.24; in [29], 2.41. In addition, the EC50 with L1210 [18] was determined as 790 nM; in the series with L1210 [19], 1400 nM; in the series on L1210 [22], 220 nM; in the series on L1210 [23] it was 25 µM; in the series with L1210 [26] it was 2000 nM; in the series on L1210 [31] it was 550 nM. Also, the ΔTm in the series with Nucleic Acid was 12.2. Also, the T/C in the series with Mus musculus [20] is given as 135%; in the series on Mus musculus [21], “>=153%”; with Mus musculus [24], 150%; in the series with Mus musculus [30], 141%.

Regarding `COc1cccc2c1C(=O)c1c(O)c3c(c(O)c1C2=O)C[C@@](O)(C(=O)CO)C[C@@H]3OC1CC(N2CCOCC2)C(O)C(C)O1` (some centres undefined), the logD in series [17] is 0.96; in [25], 1.42; in series [27], -1.1; in series [29], 1.73.
